Assay results reported in ChEMBL document CHEMBL1129746, “Structure-based design of HIV protease inhibitors: sulfonamide-containing 5,6-dihydro-4-hydroxy-2-pyrones as non-peptidic inhibitors” (J Med Chem, 1996).

Experiments:
[1] = target: Human immunodeficiency virus type 1 protease (Human immunodeficiency virus 1, UniProt Q72874); assay: (§1) Tested for inhibition of HIV protease
Procedure, shortened: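 Ki measured against a tandemly linked (single-chain) HIV protease construct, used because the native dimeric enzyme dissociates at low enzyme concentration.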

[2] = target: Human immunodeficiency virus type 1 protease (Human immunodeficiency virus 1) (UniProt Q72874); assay: as §1
[3] = target: Human immunodeficiency virus 1; assay: Tested for antiviral activity in HIV-1 IIIB-infected H9 cells
[4] = target: Human immunodeficiency virus type 1 protease (Human immunodeficiency virus 1, UniProt Q72874, L33I/L63I/Q7K); assay: Compound was tested for inhibition of HIV protease triple mutant (Q7K/L33I/L63I)
[5] = system: Human immunodeficiency virus type 1 protease (Human immunodeficiency virus 1), Q72874 [Q7K,L33I,L63I]
[6] = target: Human immunodeficiency virus type 1 protease (Human immunodeficiency virus 1) (UniProt Q72874); assay: Compound was tested for inhibition of HIV protease in AZT Resistant HIV-1 clinical isolates in primary PBMC
Procedure, shortened: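 A panel of 10 AZT-resistant HIV-1 clinical isolates was grown in primary PBMC using a standardized PBMC drug-susceptibility assay.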

[7] = target: Cathepsin D (Homo sapiens, UniProt P07339); assay: Compound was tested for inhibition human Cathepsin D
Sequence of Cathepsin D (P07339 65-162 limits assumed): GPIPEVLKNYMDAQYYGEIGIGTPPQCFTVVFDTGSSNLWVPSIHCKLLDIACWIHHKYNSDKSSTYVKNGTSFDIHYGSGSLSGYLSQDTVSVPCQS
Sequence of Cathepsin D (P07339 169-412 limits assumed): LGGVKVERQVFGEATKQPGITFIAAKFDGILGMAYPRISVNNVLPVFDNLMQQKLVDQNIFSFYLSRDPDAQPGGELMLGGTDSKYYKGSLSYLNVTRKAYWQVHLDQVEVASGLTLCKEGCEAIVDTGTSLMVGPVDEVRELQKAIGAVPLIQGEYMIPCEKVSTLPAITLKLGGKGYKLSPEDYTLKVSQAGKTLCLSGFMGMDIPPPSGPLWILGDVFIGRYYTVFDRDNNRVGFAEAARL

[8] = in vivo; settings: rat, plasma, iv, 5 mg/kg
[9] = target: Pepsin A (Homo sapiens, UniProt P0DJD9); assay: Inhibition of human pepsin
Sequence of Pepsin A (P0DJD9 whole entry): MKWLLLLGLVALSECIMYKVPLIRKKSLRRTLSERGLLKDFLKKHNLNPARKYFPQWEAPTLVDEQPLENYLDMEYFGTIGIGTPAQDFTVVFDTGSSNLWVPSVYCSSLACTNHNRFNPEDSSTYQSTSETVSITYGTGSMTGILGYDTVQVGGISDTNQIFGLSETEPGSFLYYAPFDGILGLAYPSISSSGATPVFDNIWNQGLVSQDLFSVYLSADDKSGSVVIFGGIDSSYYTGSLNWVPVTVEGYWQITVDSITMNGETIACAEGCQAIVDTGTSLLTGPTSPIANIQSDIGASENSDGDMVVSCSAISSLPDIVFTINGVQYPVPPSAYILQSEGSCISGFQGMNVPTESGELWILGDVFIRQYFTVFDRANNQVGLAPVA

[10] = target: T1, Cathepsin E (Homo sapiens, UniProt P14091); assay: Compound was tested for inhibition human Cathepsin E
T1 sequence (P14091 whole entry): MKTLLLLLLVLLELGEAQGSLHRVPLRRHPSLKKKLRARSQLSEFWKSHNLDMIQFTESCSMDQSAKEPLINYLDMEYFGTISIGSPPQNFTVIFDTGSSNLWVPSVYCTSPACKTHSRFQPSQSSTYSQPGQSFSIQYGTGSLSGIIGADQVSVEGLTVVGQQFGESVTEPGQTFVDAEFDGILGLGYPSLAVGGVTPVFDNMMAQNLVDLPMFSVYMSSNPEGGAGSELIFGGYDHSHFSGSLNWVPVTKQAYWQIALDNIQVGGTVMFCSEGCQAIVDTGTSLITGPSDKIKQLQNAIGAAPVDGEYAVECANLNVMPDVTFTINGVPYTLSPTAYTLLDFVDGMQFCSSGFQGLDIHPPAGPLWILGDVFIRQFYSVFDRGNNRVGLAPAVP

[11] = Totla clearance of compound reported after 5 mg/kg i.v. dose in rat; format: ADME, organism-based; parameters: dose 5 mg/kg, route intravenous; settings: in vivo, iv, read-out: CLtotal (converted)
Procedure, shortened: (§2)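 Rats (n = 3) dosed intravenously at 5 mg/kg in 10% propylene glycol with 22.5% (hydroxypropyl)-β-cyclodextrin (2 mg/g formulation). Blood levels followed over time to derive total clearance and steady-state volume.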

[12] = Volume distribution of compound reported after 5 mg/kg i.v. dose in rat; format: ADME, organism-based; parameters: dose 5 mg/kg, route intravenous; settings: in vivo, iv, read-out: Vss; procedure, shortened: as §2
[13] = Oral bioavailability of compound reported after 5 mg/kg i.v. dose in rat; format: ADME, organism-based; settings: in vivo, 10 mg/kg, in the assay text read “after 10 mg/kg oral dose” for “after 5 mg/kg i.v. dose”
Procedure, shortened: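 Rats given 10 mg/kg orally (n = 9) in 0.01 M sodium hydroxide, pH 10, at 2 mg/g, and 5 mg/kg intravenously (n = 3) in 10% propylene glycol/22.5% hydroxypropyl-β-cyclodextrin. Time-course blood levels compared; F calculated relative to the intravenous dose.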

CCC[C@@]1(CCc2ccccc2)CC(=O)C([C@@H](CC)c2cccc(NS(=O)(=O)c3ccc(C(F)(F)F)cn3)c2)=C(O)O1 (stereo in doubt; form 2) [listing 1 of 2 here]
Ki [1]: 0.032 nM

CCC[C@@]1(CCc2ccccc2)CC(=O)C([C@@H](CC)c2cccc(NS(=O)(=O)c3ccc(C(F)(F)F)cn3)c2)=C(O)O1 (stereo in doubt; form 1) [listing 1 of 2 here]
IC90 [2]: 3000 nM

CCC[C@]1(CCc2ccccc2)CC(=O)C([C@@H](CC)c2cccc(NS(=O)(=O)c3cn(C)cn3)c2)=C(O)O1 (stereo in doubt; Vb) [listing 1 of 2 here]
IC90 [2]: 560 nM

CCC[C@]1(CCc2ccccc2)CC(=O)C([C@@H](CC)c2cccc(NS(=O)(=O)c3cn(C)cn3)c2)=C(O)O1 (stereo in doubt; Vd) [listing 1 of 2 here]
IC90 [2]: > 1000 nM

CCCC1(CCc2ccccc2)CC(=O)C(C(CC)c2cccc(NS(=O)(=O)c3ccccc3)c2)=C(O)O1 (configuration not stated)
Ki [1]: 17 nM | IC90 [2]: 7300 nM

CCC[C@]1(CCc2ccccc2)CC(=O)C([C@@H](CC)c2cccc(NS(=O)(=O)c3ccc(C#N)cn3)c2)=C(O)O1
Ki [1]: 0.12 nM | IC90 [2]: > 1000 nM | IC50 [3]: > 1000 nM

CCC[C@]1(CCc2ccccc2)CC(=O)C([C@@H](CC)c2cccc(NS(=O)(=O)c3cn(C)cn3)c2)=C(O)O1 (stereo in doubt; Vc) [listing 1 of 2 here]
IC90 [2]: > 1000 nM

CCC[C@]1(CCc2ccccc2)CC(=O)C([C@@H](CC)c2cccc(NS(=O)(=O)c3cn(C)cn3)c2)=C(O)O1 (stereo in doubt; Vc) [listing 2 of 2 here]
Ki [1]: 1 nM | IC50 [3]: > 1000 nM

CCCC1(CCc2ccccc2)C=c2oc(=O)c(C(CC)c3ccccc3)c(O)c2=CC1 (configuration not stated)
Ki [1]: 35 nM

CCC[C@@]1(CCc2ccccc2)CC(=O)C([C@@H](CC)c2cccc(NS(=O)(=O)c3ccc(C(F)(F)F)cn3)c2)=C(O)O1 (stereo in doubt; form 2) [listing 2 of 2 here]
IC90 [2]: 1800 nM

CCC[C@@]1(CCc2ccccc2)CC(=O)C([C@@H](CC)c2cccc(NS(=O)(=O)c3ccc(C(F)(F)F)cn3)c2)=C(O)O1 (stereo in doubt; form 1) [listing 2 of 2 here]
Ki [1]: 0.22 nM

CCC[C@]1(CCc2ccccc2)CC(=O)C([C@@H](CC)c2cccc(NS(=O)(=O)c3cn(C)cn3)c2)=C(O)O1 (stereo in doubt; Vd) [listing 2 of 2 here]
Ki [1]: 0.03 nM | IC50 [3]: > 1000 nM

CCCC1(CCc2ccccc2)CC(=O)C(C(CC)c2cccc(NS(=O)(=O)c3ccc(C#N)cc3)c2)=C(O)O1 (configuration not stated)
Ki [1]: 8 nM | IC90 [2]: 4200 nM

CCCC1(CCc2ccccc2)CC(=O)C(C(CC)c2cccc(NS(=O)(=O)c3ccc(F)cc3)c2)=C(O)O1 (configuration not stated)
Ki [1]: 6 nM | IC90 [2]: 4300 nM

CCC[C@]1(CCc2ccccc2)CC(=O)C([C@@H](CC)c2cccc(NS(=O)(=O)c3cn(C)cn3)c2)=C(O)O1 (stereo in doubt; Va) [listing 1 of 2 here]
Ki [1]: 0.12 nM | IC50 [3]: 580 nM

CCC[C@@]1(CCc2ccccc2)CC(=O)C([C@@H](CC)c2cccc(NS(=O)(=O)c3ccc(C#N)cn3)c2)=C(O)O1
Ki [1]: 0.04 nM | IC90 [2]: 890 nM | IC50 [3]: 110 nM

CCCC1(CCc2ccccc2)CC(=O)C(C(CC)c2cccc(NS(=O)(=O)c3cn(C)cn3)c2)=C(O)O1 (configuration not stated)
IC50 [4]: 500 nM | Ki [4]: 1 nM | IC90 [5]: 900 nM

CCC[C@@]1(CCc2ccccc2)CC(O)=C([C@H](CC)c2cccc(NS(=O)(=O)c3ccc(C#N)cn3)c2)C(=O)O1
Ki [1]: 0.007 nM | IC90 [2]: 260 nM

CCC[C@@]1(CCc2ccccc2)CC(O)=C([C@H](CC)c2cccc(NS(=O)(=O)c3ccc(C(F)(F)F)cn3)c2)C(=O)O1
Ki [4]: < 1 nM | IC90 [6]: 150 nM | Ki [7]: 15000 nM | half-life [8]: 5.4 h | Ki [9]: 2000 nM | Ki [10]: 9000 nM | clearance [11]: 2.83 mL/min/kg | Vd [12]: 0.51 L/kg | bioavailability [13]: 30%

CCC[C@]1(CCc2ccccc2)CC(=O)C([C@H](CC)c2cccc(NS(=O)(=O)c3ccc(C#N)cn3)c2)=C(O)O1
Ki [1]: 0.1 nM | IC90 [2]: 1000 nM | IC50 [3]: 490 nM

CCC(Cc1ccccc1)c1cc(O)c(C(CC)c2ccccc2)c(=O)o1 (configuration not stated)
IC50 [3]: 3000 nM

CCCC1(CCc2ccccc2)CC(=O)C(C(CC)c2cccc(NS(=O)(=O)c3cccc4cccnc34)c2)=C(O)O1 (configuration not stated)
Ki [1]: 3 nM | IC90 [2]: 3000 nM

CCC[C@]1(CCc2ccccc2)CC(=O)C([C@@H](CC)c2cccc(NS(=O)(=O)c3cn(C)cn3)c2)=C(O)O1 (stereo in doubt; Vb) [listing 2 of 2 here]
Ki [1]: 0.06 nM | IC50 [3]: 130 nM

CCC[C@]1(CCc2ccccc2)CC(=O)C([C@@H](CC)c2cccc(NS(=O)(=O)c3cn(C)cn3)c2)=C(O)O1 (stereo in doubt; Va) [listing 2 of 2 here]
IC90 [2]: 1000 nM

CCC[C@]1(CCc2ccccc2)CC(=O)C([C@H](CC)c2cccc(NS(=O)(=O)c3ccc(C(F)(F)F)cn3)c2)=C(O)O1
Ki [1]: 0.018 nM | IC90 [2]: 840 nM | IC50 [3]: 140 nM
